In general, TGI refers to how far tumour growth fell short of that in controls.

Consider three compounds from ChEMBL document CHEMBL5705901, “Exploiting selective BCL-2 family inhibitors to dissect cell survival dependencies and define improved strategies for cancer therapy” (Sci Transl Med, 2015).

Activity calls are given as the source filed them. The rule behind the calls is not given here.

The nature of data set [1]: Toxicity in po dosed SCID-bg mouse assessed as tolerance. The data set is classed as organism-based. The following applies: in vivo.
A short description of data set [2]: Toxicity in Sprague-Dawley rat assessed as inhibition of granulopoiesis by measuring reduction in neutrophil count at 7 mg/kg, po administered daily for 5 days measured on day 6 in presence of docetaxel by microscopic analysis relative to control. The data set is classed as organism-based. The following applies: in vivo, 144 h, time 6 day. Summed up:
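Male Sprague-Dawley rats, n = 10 per group: docetaxel 5 mg/kg i.v. once, or oral inhibitor daily for 5 days (30, 50 or 7 mg/kg depending on agent), alone or combined with docetaxel, against vehicles. Total neutrophil and platelet counts in blood collected on day 6; Tukey-Kramer test versus vehicle.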

For data set [3], the system named is MOLT-4. Nature of the data set: Antitumor activity against human MOLT-4 cells xenografted in SCID-bg mouse assessed as tumor regression at 25 mg/kg, po administered twice a day for 14 days. The format is functional, organism-based. Particulars: time 14.0 day. Summed up:
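Mice bearing Molt-4 T-ALL xenografts, dosed alongside a vehicle control group. Each point on the growth curve is the mean volume of 10 tumours, with SD.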
A general note: A xenograft is tissue or cells of one species grown in another, often human tumour cells in immunodeficient mice.

Data set [4] relates to A549. In words: Synergistic antitumor activity against 3 times passaged human A549 cells xenografted in po dosed SCID mouse assessed as tumor growth delay in presence of docetaxel relative to control. The format is functional. A digest of the protocol:
(§1)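 Xenografts dosed with oral inhibitor plus intravenous docetaxel. TGImax = 100(1 − Tv/Cv), from mean treated and control tumor volumes; TGD = 100(T/C − 1), from median times to reach 1 cm3. Group size 5 mice (NCI-H747, A549-FP3, EBC-1, OVCAR-5), 8 (NCI-H358), 10 (NCI-H1650).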

The subject of a further data set is NCI-H196. In words: Synergistic antiproliferative activity against 5 times passaged human NCI-H1963 cells xenografted in mouse assessed as reduction in tumor volume at 25 mg/kg, po co-administered with venetoclax twice a day for 14 days. The format is functional, organism-based. The following applies: time 14.0 day.
For data set [5], the system named is OVCAR-5. In words: Synergistic antitumor activity against human OVCAR-5 cells xenografted in po dosed SCID mouse assessed as maximum tumor growth inhibition in presence of docetaxel relative to control. The format is functional. Summed up: as §1
Data set [6] deals with A549. In words: Antitumor activity against 3 times passaged human A549 cells xenografted in po dosed SCID mouse assessed as tumor growth delay relative to control. The format is functional.
Data set [7] relates to MOLT-4. Nature of the data set: Induction of apoptosis in human MOLT-4 cells assessed as increase in annexin V positive cells upto 500 nM incubated for 24 hrs by Annexin V staining based analysis. The data set is classed as functional, cell-based. A digest of the protocol: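 Molt-4 cells were preincubated for 1 h with or without Z-VAD-fmk (75 μM), then treated for 24 h with increasing concentrations. Phosphatidylserine exposure was measured by annexin V staining. Values are the mean of triplicate experiments ± SD.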

Data set [8] deals with MDA-MB-231. In words: Synergistic antitumor activity against LC3 positive human MDA-MB-231 cells xenografted in SCID mouse assessed as tumor growth delay at 25 mg/kg, po coadministered with docetaxel once daily for 14 days relative to control. The format is functional. The following applies: time 14 day. A digest of the protocol: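 MDA-MB-231 LC3 metastatic breast cancer xenograft, 10 mice per group, with a vehicle control. Dosing: oral agent 25 mg/kg daily for 14 days; docetaxel 7.5 mg/kg iv once; combination gives both regimens. Mean tumor volumes tracked. TGImax = 100(1 − Tv/Cv) from mean treated vs control volumes. TGD = 100(T/C − 1) from median times to reach 1 cm3.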

The subject of a further data set is NCI-H1650. In words: Synergistic antitumor activity against human NCI-H1650 cells xenografted in SCID-bg mouse assessed as maximum tumor growth inhibition at 25 mg/kg, po coadministered with docetaxel once daily for 14 days relative to control. The format is functional. Particulars: NCI-H1650, 336 h, time 14 day, read-out: TGI. A digest of the protocol:
as §1

The subject of another data set is MEF. Nature of the data set: Cytotoxicity against Mcl-1 knockout MEF cells assessed as reduction in cell viability incubated for 48 hrs by CellTiter-Glo cell vaibility assay. Particulars: mouse. The format is toxicity, cell-based. For orientation: ATP-based viability assays read luminescence as a measure of living cells.
The test system of a further data set is MCF7. In words: Synergistic antiproliferative activity against human MCF7 cells expressing luciferase assessed as reduction in cell viability by measuring bliss sum score incubated for 72 hrs in presence of docetaxel by CellTiter-Glo cell vaibility assay. The format is functional.
In the next data set the test system is NCI-H146. In words: Induction of apoptosis in Bcl-xl dependent human NCI-H146 cells assessed as cytochrome C release from mitochondria at 0.1 to 1000 nM incubated for 4 hrs by immunoblot analysis. The data set is classed as functional, cell-based. Particulars: dose 0.1-1000 nM. A digest of the protocol: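 NCI-H146 cells were treated for 4 h with increasing concentrations. Mitochondrial and cytosolic fractions were separated, and cytochrome c in each was determined by immunoblotting.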

A further data set relates to NCI-H23. Nature of the data set: Synergistic antiproliferative activity against human NCI-H23 cells assessed as reduction in cell viability by measuring bliss sum score incubated for 72 hrs in presence of docetaxel by CellTiter-Glo cell vaibility assay. The data set is classed as functional.
In another data set the test system is NCI-H1703. Nature of the data set: Synergistic antiproliferative activity against human NCI-H1703 cells assessed as reduction in cell viability by measuring bliss sum score incubated for 72 hrs in presence of docetaxel by CellTiter-Glo cell vaibility assay. The data set is classed as functional.
A further data set relates to EBC-1. In words: Antagonistic antiproliferative activity against human EBC-1 cells assessed as reduction in cell viability by measuring bliss sum score incubated for 72 hrs in presence of docetaxel by CellTiter-Glo cell vaibility assay. The format is functional.
In data set [9] the test system is OVCAR-5. In words: Synergistic antiproliferative activity against human OVCAR-5 cells assessed as reduction in cell viability by measuring bliss sum score incubated for 72 hrs in presence of docetaxel by CellTiter-Glo cell vaibility assay. The data set is classed as functional.
Another data set deals with DU-4475. Nature of the data set: Synergistic antiproliferative activity against human DU-4475 cells assessed as reduction in cell viability by measuring bliss sum score incubated for 72 hrs in presence of docetaxel by CellTiter-Glo cell vaibility assay. The data set is classed as functional.
Data set [10] concerns SK-BR-3. In words: Synergistic antiproliferative activity against human SK-BR-3 cells assessed as reduction in cell viability by measuring bliss sum score incubated for 72 hrs in presence of docetaxel by CellTiter-Glo cell vaibility assay. The format is functional.
A further data set deals with SK-MES-1. Nature of the data set: Synergistic antiproliferative activity against human SK-MES-1 cells assessed as reduction in cell viability by measuring bliss sum score incubated for 72 hrs in presence of docetaxel by CellTiter-Glo cell vaibility assay. The format is functional.
The test system of another data set is OVCAR-3. Nature of the data set: Synergistic antiproliferative activity against human OVCAR-3 cells assessed as reduction in cell viability by measuring bliss sum score incubated for 72 hrs in presence of docetaxel by CellTiter-Glo cell vaibility assay. The data set is classed as functional.
Another data set deals with MDA-MB-468. Nature of the data set: Induction of apoptosis in human MDA-MB-468 cells assessed as poly(ADP-ribose) polymerase cleavage incubated for 48 hrs in presence of docetaxel by immunoblot analysis. The format is functional, cell-based. For orientation: A western blot detects proteins with antibodies after separation by electrophoresis.
The test system of data set [11] is MDA-MB-231. Nature of the data set: Induction of apoptosis in LC3 positive human MDA-MB-231 cells assessed as accumulation of cells with sub-G0-G1 DNA content at 1 uM incubated for 48 hrs in presence of docetaxel by flow cytometric analysis. The format is functional, cell-based.
The subject of a further data set is HCC1143. In words: Induction of apoptosis in human HCC1143 cells assessed as accumulation of cells with sub-G0-G1 DNA content at 1 uM incubated for 48 hrs in presence of docetaxel by flow cytometric analysis. The format is functional, cell-based.
The next data set has as its system HCC1395. In words: Induction of apoptosis in human HCC1395 cells assessed as accumulation of cells with sub-G0-G1 DNA content at 1 uM incubated for 48 hrs in presence of docetaxel by flow cytometric analysis. The format is functional, cell-based.
Data set [12] deals with SK-BR-3. Nature of the data set: Induction of apoptosis in human SK-BR-3 cells assessed as accumulation of cells with sub-G0-G1 DNA content at 1 uM incubated for 48 hrs in presence of docetaxel by flow cytometric analysis. The data set is classed as functional, cell-based.

On to `Cc1c(-c2ccc(N3CCc4cccc(C(=O)Nc5nc6ccccc6s5)c4C3)nc2C(=O)O)cnn1CC12CC3CC(CC(C3)C1)C2`, for which the Activity entry is recorded as “Non-Toxic” in [1]; “Toxic” in [2]; 131% in the data set with A549 [4]; 108% with A549 [6]; 141% in the data set with MDA-MB-231 [8]. In addition, the result in the data set on MOLT-4 [3], in the data set with NCI-H196 and with MOLT-4 [7] was Active. Moreover, the TGI in the data set on OVCAR-5 [5] is recorded as 57%. In addition, in the data set with NCI-H1650, the inhibition in vivo at 25 mg/kg turned out to be 98%.

Consider `CN(C)CC#Cc1ccc(OCCCc2sc(N3CCc4cccc(C(=O)Nc5nc6ccccc6s5)c4C3)nc2C(=O)O)c(F)c1` [A-1155463], for which, in the data set on MEF, the Activity entry is “Toxic”. Further, the Activity_index with MCF7 is 63; in the data set on NCI-H23, 97; with NCI-H1703, 29; in the data set with EBC-1, -103; in the data set on OVCAR-5 [9] it was 706; in the data set with DU-4475 it was 229. Besides, the Activity_index with SK-BR-3 [10] came to 101; with SK-MES-1, 152; with OVCAR-3, 683. The outcome in the data set with NCI-H146 was Active.

As for `CC1(C)CCC(c2ccc(Cl)cc2)=C(CN2CCN(c3ccc(C(=O)NS(=O)(=O)c4ccc(N[C@H](CCN5CCOCC5)CSc5ccccc5)c(S(=O)(=O)C(F)(F)F)c4)cc3)CC2)C1` [NAVITOCLAX], the outcome with MDA-MB-468, in the data set with MDA-MB-231 [11], in the data set on HCC1143, in the data set on HCC1395 and with SK-BR-3 [12] was Active.
